Here are results for 14 compounds from PubChem BioAssay.

The structures appear in SMILES notation. Active and inactive are the calls of the source.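 How the source made its calls, unless noted: active means inhibition of the reporter signal at or above 50%; inactive means inhibition below 50%.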

Test [1] in a line: inhibitors of TNFa-induced NFkB p65 translocation, primary screen, imaging, HUVEC, MLSMR starter and 10KST1 sets (AID 438;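 active means inhibition above 20% together with a positive visual image hit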;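 further: compound added about 3h40 before a 20 min TNFalpha stimulation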;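 on inhibition: signal is the nuclear over cytoplasmic p65 intensity ratio per well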). The settings on record: HUVEC TNFa-induced p65 nuclear translocation; cell count: measured here: nuclei count (cytotoxicity indicator), at 2.08 µM; inhibition: at 2 µM, stronger effect = higher value, 0% TNFa-plus-vehicle, 100% no-TNFa wells.
Test [2] can be described thus: reduction of polyQ htt aggregates in cells – imaging, exon1htt(103Q)mCFP cells, high-content imaging, primary screen (AID 483;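 active means visual image review flags a hit and inhibition of aggregation exceeds 20%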;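 further: compound exposure lasted 3 days before fixation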;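 on nuclei count: percent of the per-plate median nuclei count of sample wells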). The settings on record: exon1htt(103Q)mCFP cell line, aggregate imaging, at 2 µM; inhibition of aggregation: stronger effect = higher value; nuclei count: measured here: cell count, toxicity.
Test [3] is described as follows: endothelial E-selectin expression blockers – imaging, HUVEC, immunofluorescence, MLSMR starter and 10KST1 sets, primary screen (AID 487;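 active means visually confirmed hit in the image check and inhibition above 20%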;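 on inhibition: signal is fraction of cell area covered by stained E-selectin grains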;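 on nuclei count: 100% = median nuclei count of all wells on the same plate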). The settings on record: HUVEC TNFalpha-induced E-selectin immunofluorescence imaging, at 2 µM; inhibition: stronger effect = higher value; nuclei count: measured here: cell number, toxicity.
Test [4] has as its target Voltage-gated potassium channel subunit beta-2 (Rattus norvegicus) (UniProt P62483). Put plainly: inhibitors of rat Kvbeta2 reductase activity – biochemical, NADPH fluorescence, primary screen (AID 622;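 active means fluorescence slope higher than the sample average by over 3 SD, cut at about -0.22 in these data, passing the limit was not always enough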;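 further: slope of raw intensity against log time taken from 70 to 1610 s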). The settings on record: recombinant KvBeta, 4-cyanobenzaldehyde reduction, at 10 µM, stronger effect = higher value.
Test [5] has the same target. Put plainly: enhancers of rat Kvbeta2 NADPH turnover – biochemical, NADPH fluorescence, primary screen (AID 623;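 active means NADPH fluorescence slope more negative than the mean of all samples by about 3 SD, 99.7% confidence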;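 further: fluorescence intensity change per second fitted from 20 to 320 s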). The settings on record: Recombinant KvBeta, NADPH fluorescence decrease slope, 10 min; at 10 µM; stronger effect = lower value.
Test [6] addresses Muscarinic acetylcholine receptor M4 (Homo sapiens) (UniProt P08173). Put plainly: M4-linked GIRK flux change, two-sided – cell-based, HEK293 M4/GIRK, thallium flux, BTC-AM, M4 allosteric agonist project, primary screen (AID 625;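 active means fluorescence slope after compound addition differing from the mean of all tested samples at 99.7% confidence, mostly higher but some lower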;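 further: thallium influx through GIRK channels coupled to M4 in HEK293 cells with BTC-AM dye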). The settings on record: at 10 µM, actives lie on both sides. In short, it runs like this: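 Material: HEK293 cells with M4 receptor and GIRK channels; Times: cells overnight at 37 °C, BTC-AM loading 1 h, reads 2 min total; Technique: kinetic BTC-AM fluorescence sampled at 1 Hz, 10 s pre-addition baseline; Read-out basis: slope over 15–24 s of trace normalized to starting intensity; Controls: carbachol positive, DMSO negative.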

Test [7] in a line: blockers of RIG-like receptor reporter activation – cell-based, Sendai virus stimulus, luciferase, 10K MLSCN set, TLR/RLR signaling modifier project, primary screen (AID 602276;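 active means inhibition at or above 50% at 10 µM; inactive means inhibition below 50%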;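 further: firefly luciferase from ISG56 promoter only with Renilla not read in this screen; 0% = Sendai virus plus DMSO and 100% = medium plus DMSO without virus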). The settings on record: HEK293 RL24 IRF3 luciferase reporter, at 10 µM, stronger effect = higher value. On the technique in general: A reporter such as luciferase makes a cellular process visible.
Test [8] is described as follows: TLR3 IRF3 reporter activation blockers – cell-based, poly I:C stimulus, luciferase, 10K MLSCN set, primary screen (AID 602277). The settings on record: HEK293-TLR3 RL24 IRF3 luciferase reporter, at 10 µM, stronger effect = higher value.

Chain of Voltage-gated potassium channel subunit beta-2 (Rattus norvegicus) (P62483 whole entry, looked up): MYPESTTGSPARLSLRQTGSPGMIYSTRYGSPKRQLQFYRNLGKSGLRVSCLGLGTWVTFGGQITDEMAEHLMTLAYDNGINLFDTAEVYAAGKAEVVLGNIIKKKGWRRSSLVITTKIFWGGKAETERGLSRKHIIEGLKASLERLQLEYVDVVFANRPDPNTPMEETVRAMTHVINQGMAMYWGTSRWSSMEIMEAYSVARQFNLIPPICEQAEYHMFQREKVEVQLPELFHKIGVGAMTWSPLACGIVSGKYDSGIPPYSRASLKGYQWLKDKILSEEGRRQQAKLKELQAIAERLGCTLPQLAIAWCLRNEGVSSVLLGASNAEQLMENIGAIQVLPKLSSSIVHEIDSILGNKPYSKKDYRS
Chain of Muscarinic acetylcholine receptor M4 (Homo sapiens) (P08173 whole entry, looked up): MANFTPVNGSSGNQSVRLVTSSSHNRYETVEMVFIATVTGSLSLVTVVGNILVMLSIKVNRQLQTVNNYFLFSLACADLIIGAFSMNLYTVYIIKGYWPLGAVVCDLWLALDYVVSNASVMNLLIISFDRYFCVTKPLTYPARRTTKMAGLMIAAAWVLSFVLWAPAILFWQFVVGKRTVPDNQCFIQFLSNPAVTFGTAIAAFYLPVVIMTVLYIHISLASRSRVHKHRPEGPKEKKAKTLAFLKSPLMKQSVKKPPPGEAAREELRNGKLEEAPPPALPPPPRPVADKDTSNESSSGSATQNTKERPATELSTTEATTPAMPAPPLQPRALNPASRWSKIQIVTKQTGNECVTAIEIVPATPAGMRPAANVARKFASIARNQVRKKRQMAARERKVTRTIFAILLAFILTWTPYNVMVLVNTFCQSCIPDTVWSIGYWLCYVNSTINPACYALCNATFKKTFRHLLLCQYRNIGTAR

For `COc1ccc2c(c1)CCc1c(C(=O)N3CC4(C)CC3CC(C)(C)C4)noc1-2` (centres undefined), the cell count in test [1] came out at 250. Moreover, the inhibition is -6.9% (inactive) in test [1], -59% (inactive) in test [3], 1.5% (inactive) in test [7] and 10.1% (inactive) in test [8]. Further, the inhibition of aggregation in test [2] is 18.9% (inactive). In addition, the nuclei count in test [2] is 98.8%; in test [3], 104%. For the same compound, the fluorescence slope in test [4] was -0.586 (inactive); in test [6], 0.00924 (inactive). The NADPH fluorescence slope in test [5] is -1.4e-05 (inactive).

`CCOC(=O)C1CCN(C(=O)CSc2cc(=O)n(CC)c3ccccc23)CC1`: the cell count in test [1] was found to be 378. For the same compound, the inhibition in test [1] was 2.2% (inactive); in test [3] it was -26.1% (inactive); in test [7], -0.518% (inactive); in test [8], 38.8% (inactive). The inhibition of aggregation in test [2] is -0.2% (inactive). The nuclei count came out at 110% in test [2] and 111% in test [3]. Also, the fluorescence slope in test [4] was -0.629 (inactive); in test [6], 0.00567 (inactive). In addition, the NADPH fluorescence slope in test [5] is 6.5e-05 (inactive).

`O=C(CSc1nc(-c2ccc(F)cc2)cs1)N1CCOCC1`: in test [1], the cell count came to 311. The inhibition was 9.3% (inactive) in test [1], -45.8% (inactive) in test [3], -23.2% (inactive) in test [7] and -106% (inactive) in test [8]. Moreover, the inhibition of aggregation in test [2] was 20.5% (inactive). The nuclei count in test [2] came out at 95.1%; in test [3], 93.6%. For the same compound, the results for the fluorescence slope in test [4] and in test [6] were -0.462 (inactive) and 0.00525 (inactive), respectively. Moreover, the NADPH fluorescence slope in test [5] is 2.4e-05 (inactive).

Consider `CCCC1CCC(C(=O)Nn2c(C)nc3ccccc3c2=O)CC1` (centres undefined), for which the cell count in test [1] came to 340. The inhibition is 0% (inactive) in test [1], 11.4% (inactive) in test [3], 15.6% (inactive) in test [7] and 18.5% (inactive) in test [8]. Also, in test [2], the inhibition of aggregation was -13.5% (inactive). Besides, the figures for the nuclei count in test [2] and in test [3] were 73.2% and 79%, respectively. The fluorescence slope in test [4] was -0.472 (inactive); in test [6], 0.00445 (inactive). In test [5], the NADPH fluorescence slope was -2.4e-05 (inactive).

As for `N#CCSc1nc(-c2ccccc2)cs1`, in test [1], the cell count was determined as 371. The inhibition in test [1] was 5% (inactive); in test [3], -25.1% (inactive); in test [7], -34.5% (inactive); in test [8], -75.5% (inactive). Moreover, the inhibition of aggregation in test [2] is 1.3% (inactive). The nuclei count in test [2] came to 103%; in test [3] it was 109%. The fluorescence slope in test [4] was -0.566 (inactive); in test [6] it was 0.0051 (inactive). Besides, the NADPH fluorescence slope in test [5] is -1.8e-05 (inactive).

For `COc1ccc(-c2ccc(CCC(=O)O)n2NC(=O)c2cccs2)cc1`, the cell count in test [1] is 645. For the same compound, the inhibition in test [1] is -3.5% (inactive); in test [3], -35.1% (inactive); in test [7], 2.14% (inactive); in test [8], 42.4% (inactive). For the same compound, the inhibition of aggregation in test [2] was -1.9% (inactive). Also, the nuclei count was 108% in test [2] and 131% in test [3]. The fluorescence slope in test [4] is -0.464 (inactive); in test [6], 0.00607 (inactive). For the same compound, in test [5], the NADPH fluorescence slope is -3.6e-05 (inactive).

`CCOC(=O)c1cc2c(=O)n3cccc(C)c3nc2n(Cc2ccco2)c1=NC(=O)c1cccnc1`: the cell count in test [1] was determined as 791. Moreover, the inhibition in test [1] is -1.1% (inactive); in test [3] it was -59.3% (inactive); in test [7], 8% (inactive); in test [8], -0.151% (inactive). For the same compound, the inhibition of aggregation in test [2] is 1.7% (inactive). In addition, the nuclei count in test [2] was 108%; in test [3] it was 112%. Besides, the results for the fluorescence slope in test [4] and in test [6] were -0.439 (inactive) and 0.00326 (inactive), respectively. Further, the NADPH fluorescence slope in test [5] was -2e-05 (inactive).

With `O=C(NCc1nnc(SCC(=O)N2CCCCCC2)o1)c1ccco1`, the cell count in test [1] was determined as 595. Further, the inhibition was -15.7% (inactive) in test [1], -52.2% (inactive) in test [3], 6.86% (inactive) in test [7] and 11% (inactive) in test [8]. Also, the inhibition of aggregation in test [2] was 12.1% (inactive). Besides, the nuclei count in test [2] was found to be 124%; in test [3], 106%. Further, the fluorescence slope was -0.516 (inactive) in test [4] and 0.00384 (inactive) in test [6]. Also, the NADPH fluorescence slope in test [5] was -2.1e-05 (inactive).

With `Clc1ccc(Cn2ncc3c(NCc4cccnc4)ncnc32)cc1`, in test [1], the cell count worked out at 321. The inhibition in test [1] was -13.5% (inactive); in test [3], 41.6% (inactive); in test [7] it was 13.3% (inactive); in test [8], -35.2% (inactive). For the same compound, the inhibition of aggregation in test [2] is -3.5% (inactive). The figures for the nuclei count in test [2] and in test [3] were 113% and 82%, respectively. The fluorescence slope in test [4] is -0.55 (inactive); in test [6], 0.00407 (inactive). For the same compound, the NADPH fluorescence slope in test [5] is -0.000128 (inactive).

For the compound `Cc1nc2c(=O)oc3ccccc3c2n1-c1ccccc1`, the cell count in test [1] was 579. The inhibition is 2.9% (inactive) in test [1], 33% (inactive) in test [3], 12.7% (inactive) in test [7] and 23.7% (inactive) in test [8]. The inhibition of aggregation in test [2] is 30.6% (inactive). Further, the nuclei count in test [2] was found to be 90.3%; in test [3], 30.7%. Further, the fluorescence slope in test [4] is -0.519 (inactive); in test [6], 0.0052 (inactive). Further, in test [5], the NADPH fluorescence slope was -3.7e-05 (inactive).

In the case of `CCOc1ccccc1NC(=O)C1CCCN1C(=O)OCc1ccccc1` (centres undefined), in test [1], the cell count came out at 438. The inhibition in test [1] was 6% (inactive); in test [3], -406% (inactive); in test [7], 4.99% (inactive); in test [8], 7.18% (inactive). For the same compound, the inhibition of aggregation in test [2] was -8.5% (inactive). Further, the nuclei count in test [2] was 103%; in test [3] it was 152%. Further, the results for the fluorescence slope in test [4] and in test [6] were -0.544 (inactive) and 0.0063 (inactive), respectively. Moreover, the NADPH fluorescence slope in test [5] is -4.2e-05 (inactive).

For `CCOC(=O)c1ccc(NC2OC(=O)c3ccccc32)cc1` (centres undefined), in test [1], the cell count was found to be 605. Further, the inhibition was -54.1% (inactive) in test [1], -85.2% (inactive) in test [3], 11.8% (inactive) in test [7] and -21.4% (inactive) in test [8]. Moreover, in test [2], the inhibition of aggregation was 6.4% (inactive). The nuclei count was determined as 106% in test [2] and 118% in test [3]. The fluorescence slope in test [4] was -0.216 (inactive); in test [6] it was 0.00703 (inactive). Moreover, the NADPH fluorescence slope in test [5] was -2.5e-05 (inactive).

Regarding `Cc1nc(NC2=NCN(CCc3ccccc3)CN2)nc2c(C)cccc12`, the cell count in test [1] is 428. Further, the inhibition is 46.4% (active) in test [1], -18.7% (inactive) in test [3], 27.7% (inactive) in test [7] and 28.3% (inactive) in test [8]. In addition, the inhibition of aggregation in test [2] was -2.2% (inactive). The nuclei count amounted to 79.5% in test [2] and 104% in test [3]. Further, the fluorescence slope was -0.457 (inactive) in test [4] and 0.0048 (inactive) in test [6]. Moreover, the NADPH fluorescence slope in test [5] was -1.3e-05 (inactive).

Take `CCOC(=O)c1c(NC(=O)CSc2nc3c(c(=O)n(C)c(=O)n3C)n2C(C)C)sc(C)c1C`: the cell count in test [1] turned out to be 547. Also, the inhibition in test [1] was 1.2% (inactive); in test [3], 26.4% (inactive); in test [7], 18% (inactive); in test [8], 20.6% (inactive). The inhibition of aggregation in test [2] is 17.1% (inactive). Also, the nuclei count in test [2] turned out to be 110%; in test [3] it was 82.3%. In addition, the fluorescence slope in test [4] was -0.564 (inactive); in test [6] it was 0.00617 (inactive). Besides, the NADPH fluorescence slope in test [5] is -2.9e-05 (inactive).

By inhibition is commonly meant the change of the read-out against control, counted positive when it falls.
